These results are taken from ChEMBL document CHEMBL1134630, “Synthesis, DNA cross-linking activity, and cytotoxicity of dimeric mitomycins” (J Med Chem, 2001).

For test [1], the system named is A549. In words: in vitro anticancer activity against cultured A549 human tumor(lung) cell line. It counts as functional, cell-based. The procedure, abridged:
(§1)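 Human tumour cell lines grown in RPMI-1640 with 25 mM HEPES, 2% NaHCO3, 10% fetal bovine serum and 100 μg/mL kanamycin at 37 °C under 5% CO2. Cells had 3 days of continuous compound exposure in 96-well plates. Fixed with 10% TCA and stained with 0.4% sulforhodamine B; dye dissolved in 20 mM Tris pH 8.0 and read at 562 nm. Treatments run in duplicate. IC50 interpolated from fitted dose-response curves.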

For the next test, the system named is HCT-8. In words: in vitro inhibition of tumor cell growth in cultured HCT-8 human tumor cell line. It counts as functional, cell-based. Summed up:
as §1

Test [2] relates to KB. Put plainly: in vitro anticancer activity against cultured KB(epidermoid) human tumor cell line. It counts as functional, cell-based. The procedure, abridged: as §1
The subject of a further test is MCF7. In words: in vitro inhibition of tumor cell growth in cultured MCF-7 human tumor cell line. It counts as functional, cell-based. The procedure, abridged:
as §1

The next test deals with PC-3. In words: in vitro inhibition of tumor cell growth in cultured PC-3 human tumor cell line. It counts as functional, cell-based. Summed up: as §1
In test [3] the test system is U-87 MG. In words: in vitro anticancer activity against cultured U87MG (glioblastoma) human tumor cell line. The test is classed as functional, cell-based, U-87MG ATCC. The procedure, abridged: as §1
Another test relates to HepG2. Put plainly: in vitro inhibition of tumor cell growth in cultured HepG2 human tumor cell line. It counts as functional, cell-based. Summed up:
as §1

A short description of test [4]: Mean IC50 for all seven tumor cell lines was determined. It counts as functional. Summed up: as §1
For test [5], the system named is A549. In words: in vitro inhibition of tumor cell growth in cultured A549 human tumor cell line. The test is classed as functional, cell-based. Summed up:
as §1

Test [6] relates to KB. In words: in vitro inhibition of tumor cell growth in cultured KB human tumor cell line. The test is classed as functional, cell-based. The procedure, abridged:
as §1

For test [7], the system named is U-87 MG. Put plainly: in vitro inhibition of tumor cell growth in cultured U87MG human tumor cell line. The test is classed as functional, cell-based, U-87MG ATCC. The procedure, abridged: as §1

Converted amounts (≈) assume the structure as drawn.

Regarding `CO[C@@]12[C@H](COC(N)=O)C3=C(C(=O)C(C)=C(Nc4ccc(Oc5ccc(NC6=C(C)C(=O)C7=C(C6=O)[C@@H](COC(N)=O)[C@@]6(OC)[C@H]8NC8CN76)cc5)cc4)C3=O)N1CC1N[C@@H]12` (stereo partly specified), the half-maximal inhibitory concentration (IC50) (as a rule, the midpoint of a concentration-inhibition curve) was found to be 0.062 µg/mL (≈ 0.0743 µM) in the test on A549 [1]; 0.06 µg/mL (≈ 0.0719 µM) in the test with HCT-8; 0.064 µg/mL (≈ 0.0767 µM) in the test on KB [2]; 0.14 µg/mL (≈ 0.168 µM) with MCF7; 0.08 µg/mL (≈ 0.0958 µM) with PC-3; 0.32 µg/mL (≈ 0.383 µM) with U-87 MG [3]. Also, half-maximal inhibition in the test on HepG2 (IC50) required 0.05 µg/mL (≈ 0.0599 µM). In [4], this molecule had a Mean IC50 of 0.11 µg/mL.

Turning to `CO[C@@]12[C@H](COC(N)=O)C3=C(C(=O)C(C)=C(N)C3=O)N1C[C@H]1[C@@H]2N1C(=O)CCCCCC(=O)N1[C@H]2[C@@H]1CN1C3=C(C(=O)C(N)=C(C)C3=O)[C@@H](COC(N)=O)[C@@]21OC`, the IC50 in the test with A549 [1] was 0.68 µg/mL (≈ 0.858 µM); with KB [2], over 1 µg/mL; with U-87 MG [3], over 1 µg/mL.

Turning to `COC1=C(C)C(=O)C2=C(C1=O)[C@@H](COC(N)=O)[C@@]1(OC)[C@H]3N[C@H]3CN21` [MITOMYCIN A], the IC50 with A549 [1] amounted to 0.006 µg/mL (≈ 0.0172 µM); in the test on HCT-8, 0.006 µg/mL (≈ 0.0172 µM); in the test on KB [2] it was 0.008 µg/mL (≈ 0.0229 µM); in the test with MCF7 it was 0.045 µg/mL (≈ 0.129 µM); in the test on PC-3 it was 0.02 µg/mL (≈ 0.0573 µM); with U-87 MG [3], 0.009 µg/mL (≈ 0.0258 µM). Also, the half-inhibitory concentration (IC50) in the test with HepG2 was 0.008 µg/mL (≈ 0.0229 µM). The Mean IC50 in test [4] is 0.014 µg/mL.

In the case of `CO[C@@]12[C@H](COC(N)=O)C3=C(C(=O)C(C)=C(N)C3=O)N1C[C@H]1[C@@H]2N1C(=O)CCCCC(=O)N1[C@@H]2CN3C4=C(C(=O)C(N)=C(C)C4=O)[C@H](COC(N)=O)[C@]3(OC)[C@@H]21`, the IC50 is 0.76 µg/mL (≈ 0.976 µM) with A549 [1], over 1 µg/mL in the test on KB [2] and over 1 µg/mL in the test on U-87 MG [3].

On to `CO[C@@]12[C@H](COC(N)=O)C3=C(C(=O)C(C)=C(NCCOCCNC4=C(C)C(=O)C5=C(C4=O)[C@@H](COC(N)=O)[C@@]4(OC)[C@H]6NC6CN54)C3=O)N1CC1N[C@@H]12` (stereo partly specified), for which the half-inhibitory concentration (IC50) in the test on A549 [1] and with U-87 MG [3] was over 10 µg/mL in each case.

With `CO[C@@]12[C@H](COC(N)=O)C3=C(C(=O)C(C)=C(NCc4ccc(CNC5=C(C)C(=O)C6=C(C5=O)[C@@H](COC(N)=O)[C@@]5(OC)[C@H]7NC7CN65)cc4)C3=O)N1CC1N[C@@H]12` (stereo partly specified), the concentration for half-maximal inhibition (IC50) with A549 [1], in the test on KB [2] and in the test with U-87 MG [3] was over 1 µg/mL throughout.

Consider `CO[C@@]12[C@H](COC(N)=O)C3=C(C(=O)C(C)=C(NCCCOCCCNC4=C(C)C(=O)C5=C(C4=O)[C@@H](COC(N)=O)[C@@]4(OC)[C@H]6NC6CN54)C3=O)N1CC1N[C@@H]12` (stereo partly specified), for which the IC50 was over 10 µg/mL in the test on A549 [1], over 1 µg/mL in the test with KB [2] and over 1 µg/mL in the test on U-87 MG [3].

`CO[C@@]12[C@H](COC(N)=O)C3=C(C(=O)C(C)=C(Nc4ccc(CCc5ccc(NC6=C(C)C(=O)C7=C(C6=O)[C@@H](COC(N)=O)[C@@]6(OC)[C@H]8NC8CN76)cc5)cc4)C3=O)N1CC1N[C@@H]12` (stereo partly specified): the IC50 with A549 [1] was determined as 0.095 µg/mL (≈ 0.112 µM); with HCT-8 it was 0.11 µg/mL (≈ 0.13 µM); in the test with KB [2], 0.215 µg/mL (≈ 0.254 µM); in the test on MCF7 it was 0.21 µg/mL (≈ 0.248 µM); in the test with PC-3 it was 0.2 µg/mL (≈ 0.236 µM); with U-87 MG [3] it was 0.51 µg/mL (≈ 0.602 µM). The same molecule had an IC50 with HepG2 of 0.16 µg/mL (≈ 0.189 µM). The Mean IC50 in [4] is 0.2 µg/mL.

As to `CO[C@@]12[C@H](COC(N)=O)C3=C(C(=O)C(C)=C(N)C3=O)N1C[C@H]1[C@@H]2N1C(=O)CCC(=O)N1[C@@H]2CN3C4=C(C(=O)C(N)=C(C)C4=O)[C@H](COC(N)=O)[C@]3(OC)[C@@H]21`, the IC50 with A549 [1] was 0.67 µg/mL (≈ 0.892 µM); in the test with KB [2] it was over 1 µg/mL; in the test on U-87 MG [3], over 1 µg/mL.

In the case of `CO[C@@]12[C@H](COC(N)=O)C3=C(C(=O)C(C)=C(Nc4ccccc4)C3=O)N1C[C@@H]1N[C@@H]12`, the 50% inhibitory concentration (IC50) in the test on A549 [5] is 0.02 µg/mL (≈ 0.0487 µM); in the test on HCT-8, 0.004 µg/mL (≈ 0.00975 µM); in the test on KB [6], 0.13 µg/mL (≈ 0.317 µM); in the test on MCF7 it was 0.06 µg/mL (≈ 0.146 µM); with PC-3, 0.11 µg/mL (≈ 0.268 µM); with U-87 MG [7], 0.26 µg/mL (≈ 0.633 µM). The molecule also had a half-maximal inhibitory concentration (IC50) in the test on HepG2 of 0.05 µg/mL (≈ 0.122 µM). This molecule also displayed a Mean IC50 in test [4] of 0.09 µg/mL.

Take `CO[C@@]12[C@H](COC(N)=O)C3=C(C(=O)C(C)=C(NCCCNCCCNC4=C(C)C(=O)C5=C(C4=O)[C@@H](COC(N)=O)[C@@]4(OC)[C@H]6NC6CN54)C3=O)N1CC1N[C@@H]12` (stereo partly specified): the half-maximal inhibitory concentration (IC50) in the test on A549 [1], in the test on KB [2] and in the test with U-87 MG [3] was over 1 µg/mL in each case.

In the case of `CO[C@@]12[C@H](COC(N)=O)C3=C(C(=O)C(C)=C(N)C3=O)N1C[C@H]1[C@@H]2N1C(=O)CCCC(=O)N1[C@H]2[C@@H]1CN1C3=C(C(=O)C(N)=C(C)C3=O)[C@@H](COC(N)=O)[C@@]21OC`, the IC50 in the test on A549 [1] was 0.67 µg/mL (≈ 0.876 µM); with KB [2] it was over 1 µg/mL; in the test on U-87 MG [3] it was over 1 µg/mL.

As to `CO[C@@]12[C@H](COC(N)=O)C3=C(C(=O)C(C)=C(NCCNCCNC4=C(C)C(=O)C5=C(C4=O)[C@@H](COC(N)=O)[C@@]4(OC)[C@H]6NC6CN54)C3=O)N1CC1N[C@@H]12` (stereo partly specified), the 50% inhibitory concentration (IC50) was over 1 µg/mL with A549 [1], 0.98 µg/mL (≈ 1.33 µM) in the test with KB [2] and over 1 µg/mL with U-87 MG [3].

In the case of `CO[C@@]12[C@H](COC(N)=O)C3=C(C(=O)C(C)=C(N)C3=O)N1C[C@@H]1N[C@@H]12` [MITOMYCIN], the half-inhibitory concentration (IC50) was 0.08 µg/mL (≈ 0.239 µM) in the test on A549 [1]; 0.15 µg/mL (≈ 0.449 µM) with HCT-8; 0.1 µg/mL (≈ 0.299 µM) with KB [2]; 0.45 µg/mL (≈ 1.35 µM) in the test with MCF7; 1.55 µg/mL (≈ 4.64 µM) with PC-3; 0.97 µg/mL (≈ 2.9 µM) with U-87 MG [3]. In the test on HepG2, this molecule returned a half-maximal inhibitory concentration (IC50) of 0.36 µg/mL (≈ 1.08 µM). In [4], this molecule had a Mean IC50 of 0.63 µg/mL.
